Experimental data taken from ChEMBL document CHEMBL4229344 (Eur J Med Chem, 2018).
Active and inactive are the calls of the source. The rule behind the calls is not given here.

Columns and labels:
[1] = Cmax in Sprague-Dawley rat at 10 mg/kg, po; type: ADME, organism-based; set-up: dose 10 mg/kg, route oral; conditions: in vivo
Outline: (§1)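 Male Sprague-Dawley rats, 6–8 weeks old and fasted overnight, dosed IV at 1 mg/kg or PO at 10 mg/kg. Formulation was 5% DMSO/40% PEG400/55% saline (1 mg/mL). Jugular blood collected on heparin from 1 min to 8 h (IV) or 5 min to 24 h (PO). Plasma separated by centrifugation at 2–8 °C and stored at −80 °C.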

EOL1 [2] = test: Antitumor activity against human EOL-1 cells xenografted in nu/nu mouse assessed as tumor growth inhibition at 25 mg/kg/day, ip; type: functional; conditions: read-out: TGI
Outline: (§2)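 Female nu/nu mice (6 weeks) given subcutaneous right-flank injection of 5 million EOL-1 cells in PBS/Matrigel 1:1. At 200–400 mm3 tumors, randomized to groups of 6 and dosed daily i.p. for 14 days at 25, 50 or 100 mg/kg/d in 0.5% methylcellulose/0.4% Tween80. Tumor volume = W²×L/2, measured daily.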

NCI-H1703 [3] = test: Antiproliferative activity against human NCI-H1703 cells after 72 hrs by CellTiter-Glo or CCK-8 assay; type: functional; conditions: NCI-H1703, 72 h
Outline: (§3)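 Cells in RPMI 1640 with 10% FBS at 37 °C, 5% CO2, seeded at 1–3 × 10^4 cells/mL with serial compound dilutions for 72 h. Viability read by CellTiter-Glo luminescence or CCK-8 absorbance (450/655 nm), normalized to DMSO control.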

[4] = AUC (0 to t) in Sprague-Dawley rat at 10 mg/kg, po; type: ADME, organism-based; conditions: in vivo
Outline: (§4)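 Male Sprague-Dawley rats (6–8 weeks) fasted overnight, dosed IV or orally; compound dissolved in 5% DMSO/40% PEG400/55% saline (dosing solution 1 mg/mL). Blood (~0.2 mL) from jugular vein into heparin; IV sampling 1 min–8 h, oral 5 min–24 h. Plasma separated by centrifugation at 2–8 °C, stored at −80 °C until analysis.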

[5] = Tmax in Sprague-Dawley rat at 1 mg/kg, iv; type: ADME, organism-based; conditions: in vivo; outline: as §1
[6] = biological target: T1, Platelet-derived growth factor receptor alpha (Homo sapiens, UniProt P16234); conditions: NCI-H1703, 1 uM
[7] = AUC (0 to t) in Sprague-Dawley rat at 1 mg/kg, iv; type: ADME, organism-based; conditions: in vivo; outline: as §4
EOL1 [8] = test: Antiproliferative activity against human EOL-1 cells after 72 hrs by CellTiter-Glo or CCK-8 assay; type: functional; conditions: EOL1, 72 h; outline: as §3
NCI-H1703 [9] = test: Antiproliferative activity against human NCI-H1703 cells after 72 hrs in presence of PDGF-AA by CellTiter-Glo or CCK-8 assay; type: functional; conditions: NCI-H1703, 72 h; outline: as §3
[10] = Cmax in Sprague-Dawley rat at 1 mg/kg, iv; type: ADME, organism-based; set-up: dose 1 mg/kg, route intravenous; conditions: in vivo; outline: as §1
[11] = Oral bioavailability in Sprague-Dawley rat at 10 mg/kg; type: ADME, organism-based; conditions: in vivo; outline: as §1
[12] = biological target: T1, Platelet-derived growth factor receptor alpha; conditions: NCI-H1703, 1 uM; remark: listed apart in the source
Mus musculus = test: Toxicity in nu/nu mouse xenografted with human EOL-1 cells assessed as change in body weight at 25 to 100 mg/kg/day, ip; type: organism-based; conditions: in vivo
Outline: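 Female nu/nu mice, 6 weeks old, implanted subcutaneously in the right flank with 5 million EOL-1 cells in PBS/Matrigel 1:1. At tumour size 200–400 mm³, mice randomised into groups of 6 and given daily IP doses of 25, 50 or 100 mg/kg in 0.5% methylcellulose/0.4% Tween80, or vehicle, for 14 days. Body weight measured daily and normalised to initial weight; mean ± SEM.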

EOL1 [13] = test: Antitumor activity against human EOL-1 cells xenografted in nu/nu mouse assessed as tumor growth inhibition at 50 mg/kg/day, ip; type: functional; conditions: read-out: TGI; outline: as §2
[14] = AUC (0 to infinity) in Sprague-Dawley rat at 1 mg/kg, iv; type: ADME, organism-based; set-up: dose 1 mg/kg, time infinity, route intravenous; conditions: in vivo; outline: as §4
[15] = biological target: T1, Platelet-derived growth factor receptor alpha; conditions: 1 uM
[16] = biological target: T1, Platelet-derived growth factor receptor alpha; conditions: 100 nM
[17] = Cytotoxicity against mouse BA/F3 cells after 72 hrs by CellTiter-Glo or CCK-8 assay; type: cell-based, BaF3
Outline: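 Parental BaF3 or IL-3-independent TEL-kinase BaF3 lines, made by retroviral infection and puromycin selection, grown in RPMI 1640 with 10% FBS. Cells seeded at 1–3 × 10^4 cells/mL with serial compound concentrations for 72 h. Viability read by CellTiter-Glo luminescence or CCK-8 absorbance at 450/655 nm and normalised to DMSO. GI50 obtained by triplicate testing with linear regression. Selectivity is the ratio of the two GI50 values.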

[18] = biological target: T1, Platelet-derived growth factor receptor alpha; conditions: 1 uM; remark: listed apart in the source
EOL1 [19] = test: Antitumor activity against human EOL-1 cells xenografted in nu/nu mouse assessed as tumor growth inhibition at 100 mg/kg/day, ip; type: functional; conditions: read-out: TGI; outline: as §2
[20] = AUC (0 to infinity) in Sprague-Dawley rat at 10 mg/kg, po; type: ADME, organism-based; set-up: dose 10 mg/kg, route oral, time infinity; conditions: in vivo; outline: as §4
[21] = Tmax in Sprague-Dawley rat at 10 mg/kg, po; type: ADME, organism-based; conditions: in vivo; outline: as §1
[22] = biological target: T1, Platelet-derived growth factor receptor alpha; conditions: NCI-H1703, 1 uM; remark: listed apart in the source

T1 sequence (P16234 whole entry): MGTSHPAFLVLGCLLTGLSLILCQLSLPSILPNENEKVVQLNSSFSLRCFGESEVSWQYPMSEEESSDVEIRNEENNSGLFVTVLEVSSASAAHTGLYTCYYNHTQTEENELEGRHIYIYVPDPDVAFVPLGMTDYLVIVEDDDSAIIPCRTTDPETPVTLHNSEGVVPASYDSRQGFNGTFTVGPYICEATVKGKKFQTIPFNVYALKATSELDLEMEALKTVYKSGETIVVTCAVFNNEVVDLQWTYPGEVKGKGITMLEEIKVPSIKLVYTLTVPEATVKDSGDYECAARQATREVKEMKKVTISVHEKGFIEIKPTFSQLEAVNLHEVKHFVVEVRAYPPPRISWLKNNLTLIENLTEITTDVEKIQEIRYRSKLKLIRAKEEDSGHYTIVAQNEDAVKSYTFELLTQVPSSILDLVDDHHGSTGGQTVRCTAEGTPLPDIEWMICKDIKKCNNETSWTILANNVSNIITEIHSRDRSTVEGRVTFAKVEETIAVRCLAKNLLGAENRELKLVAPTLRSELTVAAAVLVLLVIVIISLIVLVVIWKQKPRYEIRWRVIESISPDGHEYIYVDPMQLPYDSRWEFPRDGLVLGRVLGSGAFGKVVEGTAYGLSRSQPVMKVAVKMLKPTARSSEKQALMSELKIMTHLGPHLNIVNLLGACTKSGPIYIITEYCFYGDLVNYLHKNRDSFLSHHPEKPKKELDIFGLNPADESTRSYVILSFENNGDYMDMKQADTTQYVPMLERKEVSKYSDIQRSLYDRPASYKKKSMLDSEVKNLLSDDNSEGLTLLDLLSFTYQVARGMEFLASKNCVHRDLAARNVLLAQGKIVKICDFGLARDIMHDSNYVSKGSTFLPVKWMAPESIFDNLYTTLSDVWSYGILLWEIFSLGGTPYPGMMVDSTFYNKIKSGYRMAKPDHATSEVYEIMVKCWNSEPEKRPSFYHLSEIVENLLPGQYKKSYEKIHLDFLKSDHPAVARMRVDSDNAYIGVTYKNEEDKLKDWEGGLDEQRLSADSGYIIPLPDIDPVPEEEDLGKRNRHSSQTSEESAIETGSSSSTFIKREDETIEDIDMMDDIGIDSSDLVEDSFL

`Cc1ccc(NC(=O)c2ccc(CN3CCN(C)CC3)cc2)cc1Nc1nccc(-c2cccnc2)n1` [IMATINIB] showed a Cmax [1] of 531 ng/mL, an inhibition in vivo at 25 mg/kg/day (EOL1 [2]) of 99.9% and a GI50 (NCI-H1703 [3]) of 2.1 µM. The AUC(0-t) [4] was 6460 ng·h/mL, the Tmax [5] was 1.02 min and the inhibition [6] was “Active”. For the same molecule, the AUC(0-t) [7] was 856 ng·h/mL, the GI50 (EOL1 [8]) was < 0.001 µM and the GI50 (NCI-H1703 [9]) was 0.23 µM. The Cmax [10] was 547 ng/mL, the bioavailability [11] was 76.5% and the inhibition [12] was “Active”. The Activity (Mus musculus) was “Toxic”, the inhibition in vivo at 50 mg/kg/day (EOL1 [13]) was 100% and the AUC(0-inf) [14] was 869 ng·h/mL. The inhibition [15] was “Active”, the inhibition [16] was “inactive” and the GI50 at 72 h [17] was > 10 µM. The inhibition [18] was “Active”, the inhibition in vivo at 100 mg/kg/day (EOL1 [19]) was 100% and the AUC(0-inf) [20] was 6650 ng·h/mL. The Tmax [21] was 6.67 h and the inhibition [22] was “Active”.
